We go through three molecules from PMC1182329 (Nucleic Acids Research, 2005).

Like-named read-outs stand apart in the source and are kept apart here.

Assay [1] relates to VSV-G pseudotyped HIV-1 in CEM cells.
Assay [2] has as its system CEM cells. Kind of assay: Uptake kinetics with 125I-labeled conjugates. The format is cell-based. As to conditions: slope of Hill plot of uptake data, 125I-labeled conjugate, room temperature, 30 s. In outline:
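125I-labeled conjugate purified by gel filtration and C18 reverse phase, quantified at A260, and specific radioactivity set with unlabeled conjugate. 1 × 10^6 CEM cells exposed to varying concentrations at room temperature for 30 s, then filtered on glass fiber, washed with PBS. Internalized conjugate measured by gamma counting from specific radioactivity; nH taken from Hill plot slope.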

Assay [3] has as its system VSV-G pseudotyped HIV-1 virions. Particulars: 1 h.
For assay [4], the system named is TAR-RNA. Kind of assay: Gel retardation assay. The format is binding, HIV-1. Particulars: compared with PNATAR–penetratin and PNATAR–tat conjugates; data not shown.

Turning to `CC[C@H](C)[C@H](NC(=O)[C@H](CCCCN)NC(=O)[C@@H](NC(=O)[C@H](CCC(N)=O)NC(=O)[C@H](CCCNC(=N)N)NC(=O)[C@@H](N)CSSC[C@H](NC(C)=O)C(=O)NCCN(CC(=O)NCCN(CC(=O)NCCN(CC(=O)NCCN(CC(=O)NCCN(CC(=O)NCCN(CC(=O)NCCN(CC(=O)NCCN(CC(=O)NCCN(CC(=O)NCCN(CC(=O)NCCN(CC(=O)NCCN(CC(=O)NCCN(CC(=O)NCCN(CC(=O)NCCN(CC(=O)NCCN(CC(N)=O)C(=O)Cn1cc(C)c(=O)[nH]c1=O)C(=O)Cn1ccc(N)nc1=O)C(=O)Cn1cc(C)c(=O)[nH]c1=O)C(=O)Cn1cnc2c(N)ncnc21)C(=O)Cn1cnc2c(=O)[nH]c(N)nc21)C(=O)Cn1cnc2c(N)ncnc21)C(=O)Cn1ccc(N)nc1=O)C(=O)Cn1cc(C)c(=O)[nH]c1=O)C(=O)Cn1ccc(N)nc1=O)C(=O)Cn1cnc2c(=O)[nH]c(N)nc21)C(=O)Cn1cnc2c(=O)[nH]c(N)nc21)C(=O)Cn1cnc2c(N)ncnc21)C(=O)Cn1ccc(N)nc1=O)C(=O)Cn1ccc(N)nc1=O)C(=O)Cn1ccc(N)nc1=O)C(=O)Cn1cc(C)c(=O)[nH]c1=O)[C@@H](C)CC)C(=O)N[C@@H](Cc1c[nH]c2ccccc12)C(=O)N[C@@H](Cc1ccccc1)C(=O)N[C@@H](CCC(N)=O)C(=O)N[C@@H](CC(N)=O)C(=O)N[C@@H](CCCNC(=N)N)C(=O)N[C@@H](CCCNC(=N)N)C(=O)N[C@@H](CCSC)C(=O)N[C@@H](CCCCN)C(=O)N[C@@H](Cc1c[nH]c2ccccc12)C(=O)N[C@@H](CCCCN)C(=O)N[C@@H](CCCCN)C(=O)O` [PNATAR–penetratin], the “inhibition of HIV-1 replication” value in assay [1] is listed as around 50%. For the same molecule, the “inhibition of HIV-1 replication (words)” value in assay [1] is “did not inhibit”. Besides, the IC50 – broadly, the point on the concentration scale where inhibition reaches its midpoint – came out at 800 nM in assay [1] (VSV-G pseudotyped in CEM cells, 48 h); 800 nM in assay [1] (read-out: Antiviral efficacy IC50); 28 nM in assay [3]. Besides, the “Hill coefficient (nH) of uptake” value in assay [2] was determined as 1.8.

As to Ac-Cys-TCC-CAG-GCT-CAG-ATC-T [PNATAR], the “binding pattern to TAR-RNA in gel shift assay” value in assay [4] is reported as “same binding pattern”.

`CC(=O)N[C@@H](CSSC[C@H](N)C(=O)NCC(=O)N[C@@H](CCCNC(=N)N)C(=O)N[C@@H](CCCCN)C(=O)N[C@@H](CCCCN)C(=O)N[C@@H](CCCNC(=N)N)C(=O)N[C@@H](CCCNC(=N)N)C(=O)N[C@@H](CCC(N)=O)C(=O)N[C@@H](CCCNC(=N)N)C(=O)N[C@@H](CCCNC(=N)N)C(=O)N[C@@H](CCCNC(=N)N)C(=O)N1CCC[C@H]1C(=O)N1CCC[C@H]1C(=O)N[C@@H](CCC(N)=O)C(=O)O)C(=O)NCCN(CC(=O)NCCN(CC(=O)NCCN(CC(=O)NCCN(CC(=O)NCCN(CC(=O)NCCN(CC(=O)NCCN(CC(=O)NCCN(CC(=O)NCCN(CC(=O)NCCN(CC(=O)NCCN(CC(=O)NCCN(CC(=O)NCCN(CC(=O)NCCN(CC(=O)NCCN(CC(=O)NCCN(CC(N)=O)C(=O)Cn1cc(C)c(=O)[nH]c1=O)C(=O)Cn1ccc(N)nc1=O)C(=O)Cn1cc(C)c(=O)[nH]c1=O)C(=O)Cn1cnc2c(N)ncnc21)C(=O)Cn1cnc2c(=O)[nH]c(N)nc21)C(=O)Cn1cnc2c(N)ncnc21)C(=O)Cn1ccc(N)nc1=O)C(=O)Cn1cc(C)c(=O)[nH]c1=O)C(=O)Cn1ccc(N)nc1=O)C(=O)Cn1cnc2c(=O)[nH]c(N)nc21)C(=O)Cn1cnc2c(=O)[nH]c(N)nc21)C(=O)Cn1cnc2c(N)ncnc21)C(=O)Cn1ccc(N)nc1=O)C(=O)Cn1ccc(N)nc1=O)C(=O)Cn1ccc(N)nc1=O)C(=O)Cn1cc(C)c(=O)[nH]c1=O` [PNATAR–tat-peptide] showed an IC50 in assay [3] of 37 nM.
